Measured values from different studies.
Protocols differ between the studies behind these lines.

SMILES	cell line	assay	system	conditions	quantity	value
C#C[C@]1(COP(=O)(O)OP(=O)(O)OP(=O)(O)O)O[C@@H](n2cnc3c(N)nc(F)nc32)C[C@@H]1O	human PBMC	–	plasma	oral, 5 mg, single dose	half-life	126 h
Cc1ccc2cccc(C(=O)O)c2c1	K562	cell growth or viability	–	–	IC50	> 688 µM
CC[C@@H](C)[C@H](N)C(=O)N1Cc2ccccc2C1	K562	cell growth or viability, ATP luminescence	–	60 µM	viability	92%
Cc1cn([C@H]2C[C@H](N=[N+]=[N-])[C@@H](CO)O2)c(=O)[nH]c1=O	human PBMC	cell growth or viability	–	–	CC50	> 100 µM
Clc1ccc(COc2cncc(-c3cnn(C4CCNCC4)c3)c2)c(Cl)c1	MDCK	–	Caco-2	–	Papp	10.9 ×10⁻⁶ cm/s
CC(C)=CCc1c(O)c(CC=C(C)C)c2occ(-c3ccc(O)cc3)c(=O)c2c1O	K562	cell growth or viability, MTT	–	100 µg/mL	viability	94%
COc1ccccc1CN[C@H]1C2CCN(CC2)[C@H]1C(c1ccccc1)c1ccccc1	human PBMC	cell growth or viability, MTS	–	–	CC50	> 25 µM
O=C(O)c1cccc2ccccc12	K562	cell growth or viability	–	–	IC50	> 744 µM
N[C@@H](CC(=O)N1CCN(C(c2ccc(F)cc2)c2ccc(F)cc2)CC1)C(=O)N1Cc2ccccc2C1	K562	cell growth or viability, ATP luminescence	–	60 µM	viability	7%
CC(C)/N=C(\N)c1ccc(NC(=O)c2ccc(C(=O)Nc3ccc(/C(N)=N/C(C)C)cc3)cc2)cc1	K562	cell growth or viability	–	–	IC50	38.8 µM
C=C(C)C(O)Cc1c(O)c(CC=C(C)C)c2occ(-c3ccc(O)cc3)c(=O)c2c1O (centres unmarked)	K562	cell growth or viability, MTT	–	100 µg/mL	viability	71.7%
